Source: ChEMBL document CHEMBL1141169, “Discovery of 5-arylsulfonamido-3-(pyrrolidin-2-ylmethyl)-1H-indole derivatives as potent, selective 5-HT6 receptor agonists and antagonists” (J Med Chem, 2005)

Columns and labels:
[1] = target: T1, 5-hydroxytryptamine receptor 6 (Homo sapiens, UniProt P50406); test: Inhibition of 5-HT stimulated cAMP production in HeLa cells expressing human 5-hydroxytryptamine 6 receptor; format: functional, cell-based
How it was run: (§1)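 Antagonist mode: cAMP production in HeLa cells stably transfected with the human 5-HT6 receptor was stimulated with 5-HT, and inhibition was measured across a range of ligand concentrations. IC50 and Imax each determined in triplicate.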

[2] = target: T1, 5-hydroxytryptamine receptor 6; test: Effective agonist concentration in cAMP release assay in HeLa cells expressing human 5-hydroxytryptamine 6 receptor; format: functional, cell-based
How it was run: (§2)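 cAMP production read out across a range of ligand concentrations in HeLa cells stably transfected with the human 5-HT6 receptor, ligand given alone as agonist. EC50 and Emax each determined in triplicate.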

[3] = target: T1, 5-hydroxytryptamine receptor 6; test: Maximum percentage agonism of cAMP production in HeLa cells expressing human 5-hydroxytryptamine 6 receptor; format: functional, cell-based; how it was run: as §2
[4] = target: T1, 5-hydroxytryptamine receptor 6; test: Inhibition of [3H]LSD binding to human 5-hydroxytryptamine 6 receptor expressed in HeLa cells; format: cell-based
How it was run: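 Competition binding against [3H]-LSD on cloned human 5-HT6 receptors stably expressed in HeLa cells. Ki determined in triplicate; single-point lines are % inhibition at 1000 nM.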

[5] = target: T1, 5-hydroxytryptamine receptor 6; test: Maximum percentage inhibition of 5-HT stimulated cAMP production in HeLa cells expressing 5-hydroxytryptamine 6 receptor; format: functional, cell-based; how it was run: as §1

T1 sequence (P50406 whole entry): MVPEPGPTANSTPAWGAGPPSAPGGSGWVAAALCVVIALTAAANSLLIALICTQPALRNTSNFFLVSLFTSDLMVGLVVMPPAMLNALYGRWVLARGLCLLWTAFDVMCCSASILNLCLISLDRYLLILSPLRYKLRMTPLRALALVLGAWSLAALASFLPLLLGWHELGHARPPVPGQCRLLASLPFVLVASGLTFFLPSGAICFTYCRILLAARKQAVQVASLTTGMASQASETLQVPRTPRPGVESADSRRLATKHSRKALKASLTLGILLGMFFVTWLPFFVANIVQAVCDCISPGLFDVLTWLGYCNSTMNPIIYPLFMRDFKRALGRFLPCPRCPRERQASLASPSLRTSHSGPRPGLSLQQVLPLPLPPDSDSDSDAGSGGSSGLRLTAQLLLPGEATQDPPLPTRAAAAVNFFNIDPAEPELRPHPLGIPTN

SMILES | IC50 [1] | EC50 [2] | Emax [3] | Ki [4] | Imax [5]
CN1CCC[C@H]1Cc1c[nH]c2ccc(NS(=O)(=O)c3ccc(OC(F)(F)F)cc3)cc12 | 25.8 nM | 180 nM | 68% | 8 nM | 85%
CN1CCC[C@H]1Cc1c[nH]c2ccc(NS(=O)(=O)c3ccc4ccccc4c3)cc12 | 10.4 nM |  |  | 1 nM | 95%
CN1CCC[C@@H]1Cc1c[nH]c2ccc(NS(=O)(=O)c3ccccc3F)cc12 |  | 1.3 nM | 91% | 1 nM | 
Cc1c(S(=O)(=O)Nc2ccc3[nH]cc(C[C@@H]4CCCN4C)c3c2)sc2ccc(Cl)cc12 | 1.1 nM |  |  | 2 nM | 91%
CC(C)c1ccc(S(=O)(=O)Nc2ccc3[nH]cc(C[C@H]4CCCN4C)c3c2)cc1 |  |  |  | 1 nM | 
O=S(=O)(Nc1ccc2[nH]cc(C[C@H]3CCCN3)c2c1)c1cccc(C(F)(F)F)c1 |  | 5.8 nM | 77% | 4 nM | 
O=S(=O)(Nc1ccc2[nH]cc(C[C@H]3CCCN3)c2c1)c1ccc(F)cc1F |  | 5.2 nM | 78% | 8 nM | 
CN1CCC[C@H]1Cc1c[nH]c2ccc(NS(=O)(=O)c3ccc(Cl)c(Cl)c3)cc12 |  |  |  | 7 nM | 
O=S(=O)(Nc1ccc2[nH]cc(C[C@H]3CCCN3)c2c1)c1ccc(Cl)cc1 |  | 4.5 nM | 99% | 3 nM | 
CN1CCC[C@H]1Cc1c[nH]c2ccc(NS(=O)(=O)c3ccc(C(F)(F)F)cc3)cc12 | 21.6 nM |  |  | 10 nM | 78%
CN1CCC[C@@H]1Cc1c[nH]c2ccc(NS(=O)(=O)c3cccc(C(F)(F)F)c3)cc12 |  | 3.2 nM | 90% | 1 nM | 
O=S(=O)(Nc1ccc2[nH]cc(C[C@H]3CCCN3)c2c1)c1ccc(Cl)c(Cl)c1 |  |  |  | 3 nM | 
CN1CCC[C@@H]1Cc1c[nH]c2ccc(NS(=O)(=O)c3ccc4ccccc4c3)cc12 |  |  |  | 1 nM | 
O=S(=O)(Nc1ccc2[nH]cc(C[C@H]3CCCN3)c2c1)c1ccc(Br)cc1 |  |  |  | 3 nM | 
CN1CCC[C@@H]1Cc1c[nH]c2ccc(NS(=O)(=O)c3ccc(I)cc3)cc12 |  | 2.7 nM | 72% | 0.3 nM | 
O=S(=O)(Nc1ccc2[nH]cc(C[C@@H]3CCCN3)c2c1)c1ccc(F)cc1F |  |  |  | 131 nM | 
CC(C)c1ccc(S(=O)(=O)Nc2ccc3[nH]cc(C[C@H]4CCCN4)c3c2)cc1 |  |  |  | 1 nM | 
CN1CCC[C@@H]1Cc1c[nH]c2ccc(NS(=O)(=O)c3ccc(Cl)c(Cl)c3)cc12 |  |  |  | 1 nM | 
CN1CCC[C@H]1Cc1c[nH]c2ccc(NS(=O)(=O)c3ccccc3Br)cc12 | 0.8 nM |  |  | 5 nM | 75%
O=S(=O)(Nc1ccc2[nH]cc(C[C@@H]3CCCN3)c2c1)c1ccc(Br)cc1 |  |  |  | 57 nM | 
O=S(=O)(Nc1ccc2[nH]cc(C[C@H]3CCCN3)c2c1)c1ccccc1 |  | 1.4 nM | 73% | 4 nM | 
CN1CCC[C@H]1Cc1c[nH]c2ccc(NS(=O)(=O)c3ccc(F)cc3Cl)cc12 |  |  |  | 35 nM | 
O=S(=O)(Nc1ccc2[nH]cc(C[C@H]3CCCN3)c2c1)c1ccc(F)cc1 |  |  |  | 4 nM | 

SMILES | IC50 [1] | EC50 [2] | Emax [3] | Ki [4] | Imax [5]
O=S(=O)(Nc1ccc2[nH]cc(C[C@H]3CCCN3)c2c1)c1ccc(I)cc1 |  |  |  | 1 nM | 
COc1ccc(S(=O)(=O)Nc2ccc3[nH]cc(C[C@H]4CCCN4C)c3c2)cc1 |  | 2.2 nM | 83% | 1 nM | 
Cc1noc(C)c1S(=O)(=O)Nc1ccc2[nH]cc(C[C@H]3CCCN3C)c2c1 |  | 0.8 nM | 77% | 1 nM | 
CN1CCC[C@H]1Cc1c[nH]c2ccc(NS(=O)(=O)c3ccccc3)cc12 |  |  |  | 16 nM | 
O=S(=O)(Nc1ccc2[nH]cc(C[C@H]3CCCN3)c2c1)c1cccc(Cl)c1 |  | 1 nM | 92% | 2 nM | 
CN1CCC[C@@H]1Cc1c[nH]c2ccc(NS(=O)(=O)c3ccc(C(F)(F)F)cc3)cc12 |  | 4.5 nM | 85% | 0.4 nM | 
CN1CCC[C@@H]1Cc1c[nH]c2ccc(NS(=O)(=O)c3ccc(F)cc3)cc12 |  | 1.1 nM | 85% | 1 nM | 
COc1ccc(S(=O)(=O)Nc2ccc3[nH]cc(C[C@@H]4CCCN4C)c3c2)cc1 |  |  |  | 34 nM | 
CN1CCC[C@H]1Cc1c[nH]c2ccc(NS(=O)(=O)c3ccccc3Cl)cc12 |  |  |  | 22 nM | 
Cc1ccc(S(=O)(=O)Nc2ccc3[nH]cc(C[C@H]4CCCN4C)c3c2)cc1 |  | 1.3 nM | 79% | 1 nM | 
O=S(=O)(Nc1ccc2[nH]cc(C[C@@H]3CCCN3)c2c1)c1cccc(Cl)c1 |  |  |  | 36 nM | 
CN1CCC[C@H]1Cc1c[nH]c2ccc(NS(=O)(=O)c3cccc(C(F)(F)F)c3)cc12 | 14.1 nM |  |  | 12 nM | 78%
Cc1ccc(S(=O)(=O)Nc2ccc3[nH]cc(C[C@H]4CCCN4)c3c2)cc1 |  |  |  | 4 nM | 
CN1CCC[C@@H]1Cc1c[nH]c2ccc(NS(=O)(=O)c3ccc(OC(F)(F)F)cc3)cc12 |  | 2.9 nM | 94% | 1 nM | 
CC(C)c1ccc(S(=O)(=O)Nc2ccc3[nH]cc(C[C@@H]4CCCN4C)c3c2)cc1 | 21.1 nM |  |  | 3 nM | 76%
CN1CCC[C@H]1Cc1c[nH]c2ccc(NS(=O)(=O)c3ccc(Br)cc3)cc12 | 1.6 nM |  |  | 9 nM | 85%
O=S(=O)(Nc1ccc2[nH]cc(C[C@H]3CCCN3)c2c1)c1ccc(OC(F)(F)F)cc1 |  | 4.2 nM | 86% | 5 nM | 
CN1CCC[C@@H]1Cc1c[nH]c2ccc(NS(=O)(=O)c3ccccc3)cc12 |  |  |  | 1 nM | 
CN1CCC[C@H]1Cc1c[nH]c2ccc(NS(=O)(=O)c3cccc(Cl)c3)cc12 |  |  |  | 11 nM | 
O=S(=O)(Nc1ccc2[nH]cc(C[C@H]3CCCN3)c2c1)c1ccccc1F |  |  |  | 4 nM | 
O=S(=O)(Nc1ccc2[nH]cc(C[C@H]3CCCN3)c2c1)c1ccc(F)cc1Cl |  |  |  | 9 nM | 
COc1ccc(Cl)cc1S(=O)(=O)Nc1ccc2[nH]cc(C[C@@H]3CCCN3C)c2c1 |  |  |  | 24 nM | 
